Source: ChEMBL document CHEMBL2203163, “Bromine- and chlorine-containing aeruginosins from Microcystis aeruginosa bloom material collected in Kibbutz Geva, Israel” (J Nat Prod, 2012)

Legend:
[1] = Inhibition of trypsin
Summary of the method: (§1)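 Protease-inhibition assay read on a microplate (ELISA-type) reader. Activity is reported as IC50.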

[2] = Inhibition of thrombin; summary of the method: as §1

IC50 [1] [µM] | IC50 [2] [µM] | SMILES
8.5 | > 45.5 | CC(C)C[C@@H](NC(=O)[C@H](O)Cc1cc(Cl)c(O)c(Cl)c1)C(=O)N1[C@H](C(=O)NCCCCNC(=N)N)C[C@@H]2CC[C@@H](O)C[C@@H]21
18.2 | > 45.5 | CC[C@H](C)[C@@H](NC(=O)[C@H](O)Cc1cc(Br)c(O)c(Br)c1)C(=O)N1[C@H](C(=O)NCCCCNC(=N)N)C[C@@H]2CC[C@@H](OS(=O)(=O)O)C[C@@H]21 (relative stereo)
2.3 | 12.9 | CC[C@H](C)[C@@H](NC(=O)[C@H](O)Cc1cc(Br)c(O)c(Br)c1)C(=O)N1[C@H](C(=O)NCCCCNC(=N)N)C[C@@H]2CC[C@@H](O)C[C@@H]21 (relative stereo)
12.2 | > 45.5 | CC[C@H](C)[C@@H](NC(=O)[C@H](O)Cc1cc(Cl)c(O)c(Br)c1)C(=O)N1[C@H](C(=O)NCCCCNC(=N)N)C[C@@H]2CC[C@@H](OS(=O)(=O)O)C[C@@H]21 (relative stereo)
3.2 | 12.8 | CC[C@H](C)[C@@H](NC(=O)[C@H](O)Cc1cc(Cl)c(O)c(Br)c1)C(=O)N1[C@H](C(=O)NCCCCNC(=N)N)C[C@@H]2CC[C@@H](O)C[C@@H]21 (relative stereo)
